ChEMBL document CHEMBL3232915, “Discovery, optimization, and characterization of novel D2 dopamine receptor selective antagonists” (J Med Chem, 2014)

What was measured:
D(2) dopamine receptor [1] = target: T1, D(2) dopamine receptor (Homo sapiens, UniProt P14416); experiment: Antagonist activity at D2 receptor (unknown origin) expressed in Flp-In TREx 293 cells coexpressing chimeric Gqi5 protein assessed as calcium accumulation by Fluo-8AM dye based fluorescence analysis; type: functional, cell-based
T1 sequence (P14416 whole entry): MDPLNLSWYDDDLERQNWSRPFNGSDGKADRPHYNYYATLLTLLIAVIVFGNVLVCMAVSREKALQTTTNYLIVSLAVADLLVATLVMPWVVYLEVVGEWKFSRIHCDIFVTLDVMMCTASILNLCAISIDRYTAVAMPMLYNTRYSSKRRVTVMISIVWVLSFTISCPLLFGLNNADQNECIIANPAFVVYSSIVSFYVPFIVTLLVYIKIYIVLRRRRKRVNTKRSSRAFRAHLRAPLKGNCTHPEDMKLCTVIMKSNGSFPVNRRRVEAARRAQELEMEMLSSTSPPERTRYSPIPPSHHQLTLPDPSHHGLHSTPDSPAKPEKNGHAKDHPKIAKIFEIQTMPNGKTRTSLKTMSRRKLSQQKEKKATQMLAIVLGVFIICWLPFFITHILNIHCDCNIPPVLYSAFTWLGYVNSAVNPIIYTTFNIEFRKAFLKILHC

D(2) dopamine receptor [2] = target: T1, D(2) dopamine receptor; experiment: Antagonist activity at ProLink-tagged D2 receptor (unknown origin) expressed in CHO cells assessed as inhibition of dopamine-stimulated beta-arrestin binding treated for 90 mins prior to dopamine challenge by PathHunter DiscoveRx assay; type: cell-based
D(3) dopamine receptor [3] = target: T2, D(3) dopamine receptor (Homo sapiens, UniProt P35462); experiment: Antagonist activity at ProLink-tagged D3 receptor (unknown origin) expressed in CHO cells assessed as inhibition of dopamine-stimulated beta-arrestin binding treated for 90 mins prior to dopamine challenge by PathHunter DiscoveRx assay; type: cell-based
T2 sequence (P35462 whole entry): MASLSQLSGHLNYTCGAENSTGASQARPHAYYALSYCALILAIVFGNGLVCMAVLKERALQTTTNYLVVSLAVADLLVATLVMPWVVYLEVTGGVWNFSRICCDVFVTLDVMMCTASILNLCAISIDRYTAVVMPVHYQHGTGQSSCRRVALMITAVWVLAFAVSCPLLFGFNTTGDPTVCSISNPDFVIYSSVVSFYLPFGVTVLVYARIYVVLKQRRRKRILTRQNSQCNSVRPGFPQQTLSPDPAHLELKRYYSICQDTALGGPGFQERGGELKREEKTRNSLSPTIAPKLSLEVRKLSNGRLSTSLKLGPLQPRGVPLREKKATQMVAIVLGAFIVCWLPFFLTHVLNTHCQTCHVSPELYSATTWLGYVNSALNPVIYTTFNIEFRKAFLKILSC

D(2) dopamine receptor [4] = target: T1, D(2) dopamine receptor; experiment: Displacement of [3H]methylspiperone from human D2L receptor expressed in HEK cell membrane after 90 mins by scintillation counting analysis; type: cell membranes, HEK293
D(3) dopamine receptor [5] = target: T2, D(3) dopamine receptor; experiment: Displacement of [3H]methylspiperone from human D3 receptor expressed in HEK293 cell membrane after 90 mins by scintillation counting analysis; type: cell membranes
CHO = experiment: Ratio of AC50 for ProLink-tagged D3 receptor (unknown origin) expressed in CHO cells to AC50 for ProLink-tagged D2 receptor (unknown origin) expressed in CHO cells by beta-arrestin assay; type: cell-based; details: Homo sapiens
HEK293 = experiment: Ratio of Ki for human D3 receptor expressed in HEK293 cell membrane to Ki for human D2L receptor expressed in HEK cell membrane; type: cell-based
Summary of the method: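 Competition binding with [3H]methylspiperone on membranes from stable HEK cells. […] Incubation 90 min at room temperature in EBSS with sodium metabisulfite, nonspecific binding with 4 µM (+)-butaclamol, then GF/C filtration and scintillation counting. Ki from IC50 via Cheng–Prusoff.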

Compound	AC50 (D(2) dopamine receptor [1])	further results
COc1ccc(CNC(=O)c2ccc3c(c2)C(=O)c2ccccc2C3=O)cc1	> 77000 nM	
COc1ccc(NC(=O)c2ccc3c(c2)N(C)C(=O)c2ccccc2[S+]3[O-])cc1 (racemic)	353 nM	
CN1C(=O)c2ccccc2[S+]([O-])c2ccc(C(=O)NCc3ccc(Cl)cc3)cc21 (racemic)	141 nM	
CCN1C(=O)c2ccccc2[S+]([O-])c2ccc(C(=O)NCc3ccc4c(c3)OCO4)cc21 (racemic)	353 nM	
CCN1C(=O)c2ccccc2[S+]([O-])c2ccc(C(=O)Nc3ccccc3)cc21 (racemic)	887 nM	
CN1C(=O)c2ccccc2[S@@+]([O-])c2ccc(C(=O)NCCc3cccs3)cc21	> 77000 nM	AC50 (D(2) dopamine receptor [2]): > 77000 nM; AC50 (D(3) dopamine receptor [3]): > 77000 nM; Ki (D(2) dopamine receptor [4]): > 50000 nM; Ki (D(3) dopamine receptor [5]): > 50000 nM
CN1C(=O)c2ccccc2[S@+]([O-])c2ccc(C(=O)NCc3cccnc3)cc21	445 nM	AC50 (D(2) dopamine receptor [2]): 2890 nM; AC50 (D(3) dopamine receptor [3]): 14500 nM; Ki (D(2) dopamine receptor [4]): 310 nM; Ki (D(3) dopamine receptor [5]): 21000 nM; Ratio (CHO): 5; Ratio Ki (HEK293): 70
CCN1C(=O)c2ccccc2[S+]([O-])c2ccc(C(=O)NCCc3ccc(OC)cc3)cc21 (racemic)	353 nM	
COc1ccc(CNC(=O)c2ccc3c(c2)N(Cc2ccccc2)C(=O)c2ccccc2[S+]3[O-])cc1 (racemic)	8870 nM	
COc1ccc(CNC(=O)c2cccc(N3C(=O)c4ccccc4C3=O)c2)cc1	> 77000 nM	
CN(C)CCCNC(=O)c1ccc2c(c1)N(C)C(=O)c1ccccc1[S+]2[O-] (racemic)	560 nM	
CCN1C(=O)c2ccccc2[S+]([O-])c2ccc(C(=O)OCc3ccc(OC)cc3)cc21 (racemic)	> 77000 nM	
CCN(Cc1ccccc1)C(=O)c1ccc2c(c1)N(CC)C(=O)c1ccccc1[S+]2[O-] (racemic)	56000 nM	
CCN1C(=O)c2ccccc2[S+]([O-])c2ccc(C(=O)Nc3ccc(OC)cc3)cc21 (racemic)	141 nM	
CCN1C(=O)c2ccccc2[S+]([O-])c2ccc(C(=O)NCc3ccc(S(C)(=O)=O)cc3)cc21 (racemic)	353 nM	
CCN1C(=O)c2ccccc2Sc2ccc(C(=O)NCc3ccc(OC)cc3)cc21	705 nM	
CCN1C(=O)c2ccccc2[S+]([O-])c2ccc(C(=O)NCc3ccc(Cl)cc3)cc21 (racemic)	509 nM	
CCN1C(=O)c2ccccc2[S+]([O-])c2ccc(C(=O)N(C)Cc3ccc(OC)cc3)cc21 (racemic)	> 77000 nM	
CN1C(=O)c2ccccc2[S@+]([O-])c2ccc(C(=O)NCCN3CCCC3)cc21	70 nM	AC50 (D(2) dopamine receptor [2]): 363 nM; AC50 (D(3) dopamine receptor [3]): 4570 nM; Ki (D(2) dopamine receptor [4]): 210 nM; Ki (D(3) dopamine receptor [5]): 350 nM; Ratio (CHO): 12.6; Ratio Ki (HEK293): 1.7
CN1C(=O)c2ccccc2[S+]([O-])c2ccc(C(=O)NCc3cccc(Cl)c3)cc21 (racemic)	281 nM	
CCN1C(=O)c2ccccc2[S+]([O-])c2ccc(C(=O)NCc3ccccc3OC)cc21 (racemic)	4460 nM	
COc1ccc(CNC(=O)c2ccc3c(c2)N(C)C(=O)c2ccccc2[S+]3[O-])cc1 (racemic)	112 nM	
CCN1C(=O)c2ccccc2[S+]([O-])c2ccc(C(=O)NCc3ccccc3)cc21 (racemic)	445 nM	
CCN1C(=O)c2ccccc2[S+]([O-])c2ccc(C(=O)NCc3ccc(C(C)(C)C)cc3)cc21 (racemic)	353 nM	
CN1C(=O)c2ccccc2[S@+]([O-])c2ccc(C(=O)NCc3ccc(Br)cc3)cc21	89 nM	AC50 (D(2) dopamine receptor [2]): 1020 nM; AC50 (D(3) dopamine receptor [3]): 4570 nM; Ki (D(2) dopamine receptor [4]): 240 nM; Ki (D(3) dopamine receptor [5]): 370 nM; Ratio (CHO): 4.5; Ratio Ki (HEK293): 1.5
CN1C(=O)c2ccccc2[S+]([O-])c2ccc(C(=O)NCc3cccnc3)cc21 (racemic)	281 nM	
CCN1C(=O)c2ccccc2[S+]([O-])c2ccc(C(=O)NCc3ccc(C)cc3)cc21 (racemic)	177 nM	
